Results published in ChEMBL document CHEMBL2331286 (ACS Med Chem Lett, 2013).
Active and inactive are the calls of the source. The calls are words filed in the database; no cut-off is given here.

Tests used:
[1] = molecular target: T1, Serine/threonine-protein kinase B-raf (Homo sapiens, UniProt P15056, V600E); experiment: Inhibition of B-Raf V600E mutant in human SK-MEL-28 cells assessed as decrease in ERK phosphorylation incubated for 1 hr by immunoassay; assay type: cell-based
[2] = molecular target: T1, Serine/threonine-protein kinase B-raf; experiment: Inhibition of N-terminal His tagged B-Raf V600E mutant (unknown origin) expressed in baculovirus infected insect cells co-expressing CDC37 assessed as decrease in biotinylated-MEK protein phosphorylation by AlphaScreen assay
Rattus norvegicus = experiment: Dose-normalized AUC in po dosed rat; assay type: ADME, organism-based; conditions: in vivo
[3] = Blood clearance in iv dosed dog; assay type: ADME, organism-based, Canis lupus familiaris
Mus musculus [4] = experiment: Toxicity in CD1 nu/nu mouse bearing B-Raf V600E mutant harboring human A375P-F11 cells assessed as changes in body weight at 0.1 to 100 mg/kg, po qd for 14 days; assay type: organism-based; parameters: dose 0.1-100 mg/kg, route oral; conditions: in vivo, 336 h
Canis familiaris = experiment: Dose-normalized AUC in po dosed dog; assay type: ADME, organism-based, Canis lupus familiaris; conditions: in vivo
Mus musculus [5] = experiment: In vivo inhibition of B-Raf V600E mutant-mediated ERK1/2 phosphorylation in tumor of po dosed CD1 nu/nu mouse bearing B-Raf V600E mutant harboring human A375P-F11 cells administered as single dose by duplex ELISA; assay type: functional, organism-based
How it was run: (§1)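 A375P-F11 xenografts in nude mice, oral gavage dosing in 0.5% HPMC/0.2% Tween-80 water pH 8.0. Tumors homogenized in Tris pH 7.5 lysis buffer with EDTA, EGTA, Triton X-100, SDS, phosphatase inhibitors, kept on ice; spun 14,000 rpm 15 min 4°C, flash frozen. Total and phospho-ERK1/2 measured by duplex electrochemiluminescent ELISA.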

Mus musculus [6] = experiment: In vivo inhibition of B-Raf V600E mutant-mediated ERK1/2 phosphorylation in tumor of CD1 nu/nu mouse bearing B-Raf V600E mutant harboring human A375P-F11 cells at =< 30 mg/kg, po administered as a single dose measured after 24 hrs by duplex ELISA; assay type: functional, organism-based; parameters: dose 30 mg/kg; how it was run: as §1
COLO 205 = experiment: Inhibition of human COLO205 cell proliferation; assay type: functional, cell-based
[7] = Antitumor activity against B-Raf V600E mutant harboring human A375P-F11 cells xenografted in CD1 nu/nu mouse assessed as tumor growth inhibition at 100 mg/kg, po qd for 14 days by Vernier caliper; assay type: functional; conditions: A375P-F11, 336 h, read-out: GI
How it was run: (§2)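 A375P-F11 (single-cell clone of A375P selected by limiting dilution) grown as xenografts in nude mice; daily oral gavage started at ~150-200 mm3 tumors, vehicle 0.5% HPMC + 0.2% Tween-80 in water pH 8.0, 0.2 mL/20 g. Calipers twice weekly; volume = length x width² x 0.5; mean volume, n=7-8 mice/group. Complete regression = >93% volume decrease for ≥1 week.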

SK-MEL-28 = experiment: Inhibition of B-Raf V600E mutant-driven SK-MEL-28 cell proliferation after 72 hrs by CellTiter-Glo luminescent assay; assay type: functional, cell-based; conditions: Homo sapiens, SK-MEL-28, 72 h
Mus musculus [8] = experiment: In vivo inhibition of B-Raf V600E mutant-mediated ERK1/2 phosphorylation in tumor of CD1 nu/nu mouse bearing B-Raf V600E mutant harboring human A375P-F11 cells at => 3 mg/kg, po administered as single dose measured after 2 to 6 hrs by duplex ELISA; assay type: functional; how it was run: as §1
HFF = experiment: Inhibition of proliferation of human HFF cells harboring wild type B-Raf; assay type: cell-based
A375P-F11 = experiment: Antitumor activity against B-Raf V600E mutant harboring human A375P-F11 cells xenografted in po dosed CD1 nu/nu mouse assessed as tumor growth inhibition administered qd for 14 days by Vernier caliper; assay type: functional, organism-based; how it was run: as §2
[9] = Blood clearance in iv dosed rat; assay type: ADME, organism-based
TGF-beta receptor type-1 = molecular target: T2, TGF-beta receptor type-1 (Homo sapiens, UniProt P36897); experiment: Inhibition of Alk5 in TGF-beta-stimulated human HepG2 cells assessed as decrease in Smad2 phosphorylation treated for 45 mins prior to TGF-beta stimulation measured after 60 mins by odyssey blot scanner analysis; assay type: cell-based
T2 sequence (P36897 whole entry): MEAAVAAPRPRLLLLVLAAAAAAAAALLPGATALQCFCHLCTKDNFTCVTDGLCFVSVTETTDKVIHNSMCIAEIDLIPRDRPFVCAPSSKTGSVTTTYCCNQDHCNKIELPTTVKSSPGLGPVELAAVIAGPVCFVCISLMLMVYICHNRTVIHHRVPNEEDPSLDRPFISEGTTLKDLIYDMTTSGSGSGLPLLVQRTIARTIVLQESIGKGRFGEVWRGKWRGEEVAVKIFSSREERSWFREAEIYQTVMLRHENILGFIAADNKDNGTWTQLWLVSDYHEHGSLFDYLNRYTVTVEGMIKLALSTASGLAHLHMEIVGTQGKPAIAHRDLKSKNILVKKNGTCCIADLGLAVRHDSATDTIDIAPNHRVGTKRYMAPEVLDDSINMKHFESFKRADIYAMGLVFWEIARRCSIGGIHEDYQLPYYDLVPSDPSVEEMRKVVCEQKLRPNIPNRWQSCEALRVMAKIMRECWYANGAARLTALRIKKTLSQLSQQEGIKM
How it was run: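 HepG2 cells seeded at 500,000 cells/well, adhered overnight at 37°C/5% CO2 in BME+10% serum; compound added in serum-free medium for 45 min, then stimulated with 1 ng/ml TGF-β for 60 min.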

[10] = Oral bioavailability in rat; assay type: ADME, organism-based; conditions: in vivo
[11] = Intrinsic clearance in monkey liver microsome; assay type: ADME, Macaca mulatta; conditions: rhesus monkey, microsomes
[12] = Blood clearance in iv dosed monkey; assay type: ADME, organism-based, Macaca mulatta; conditions: rhesus monkey
Liver microsomes = experiment: Intrinsic clearance in rat liver microsome; assay type: ADME
[13] = Intrinsic clearance in dog liver microsome at 10 uM after 30 mins by LC/MS analysis; assay type: ADME, Canis lupus familiaris; conditions: microsomes, 0.5 h
[14] = Oral bioavailability in dog; assay type: ADME, organism-based, Canis lupus familiaris; conditions: in vivo
Rhesus monkey = experiment: Dose-normalized AUC in po dosed monkey; assay type: ADME, organism-based, Macaca mulatta; conditions: in vivo
[15] = Oral bioavailability in monkey; assay type: ADME, organism-based, Macaca mulatta; conditions: rhesus monkey, in vivo

T1 sequence (P15056 2-766 V600E limits assumed): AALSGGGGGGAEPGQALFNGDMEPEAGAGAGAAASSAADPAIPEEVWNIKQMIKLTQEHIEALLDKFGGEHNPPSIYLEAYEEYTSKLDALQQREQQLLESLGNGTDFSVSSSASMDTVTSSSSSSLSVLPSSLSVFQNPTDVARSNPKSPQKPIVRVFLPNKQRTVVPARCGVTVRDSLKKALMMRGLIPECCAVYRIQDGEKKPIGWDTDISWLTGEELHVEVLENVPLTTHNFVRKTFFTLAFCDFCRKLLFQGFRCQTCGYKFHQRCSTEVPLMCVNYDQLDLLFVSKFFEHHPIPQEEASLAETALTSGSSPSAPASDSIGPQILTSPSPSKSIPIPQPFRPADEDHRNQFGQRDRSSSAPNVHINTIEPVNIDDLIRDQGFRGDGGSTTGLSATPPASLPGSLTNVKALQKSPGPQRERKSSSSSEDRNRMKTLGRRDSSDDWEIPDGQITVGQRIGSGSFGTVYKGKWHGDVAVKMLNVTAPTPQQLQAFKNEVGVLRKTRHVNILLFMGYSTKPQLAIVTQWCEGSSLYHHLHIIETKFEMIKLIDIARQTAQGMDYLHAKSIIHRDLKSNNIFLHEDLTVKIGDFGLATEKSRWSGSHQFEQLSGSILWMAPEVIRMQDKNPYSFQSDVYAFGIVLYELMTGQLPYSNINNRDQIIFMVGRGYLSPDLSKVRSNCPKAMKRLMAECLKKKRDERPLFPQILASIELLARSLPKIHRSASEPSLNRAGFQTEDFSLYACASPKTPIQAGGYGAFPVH

SMILES | IC50 [1] [nM] | IC50 [2] [nM] | AUC/dose (Rattus norvegicus) [ng·h/mL/mg/kg] | AUC/dose (Canis familiaris) [ng·h/mL/mg/kg] | other results
CC(C)c1nc(-c2cccc(NS(=O)(=O)c3cccc(F)c3)c2)c(-c2ccnc(NCC(N)=O)n2)s1 | 26 | 11 | 6 | – | –
CC(C)c1nc(-c2ccc(F)c(NS(=O)(=O)c3cccc(F)c3)c2)c(-c2ccnc(N)n2)s1 | 2560 | 536 | – | – | –
CC(C)(C)c1nc(-c2cccc(NS(=O)(=O)c3c(F)cccc3F)c2F)c(-c2ccnc(N)n2)s1 [DABRAFENIB] | – | – | 729 | 3754 | clearance [3]: 4 mL/min/kg; Activity (Mus musculus [4]): Non-toxic; inhibition (Mus musculus [5]): Dose-dependent effect; inhibition (Mus musculus [6]): inactive; IC50 (COLO 205): 7 nM; inhibition in vivo at 100 mg/kg [7]: 50%; IC50 (SK-MEL-28): 3 nM; inhibition in vivo at 3 mg/kg (Mus musculus [8]): > 50%; IC50 (HFF): 3000 nM; growth inhibition (GI) (A375P-F11): Dose-dependent effect; clearance [9]: 18 mL/min/kg; IC50 (TGF-beta receptor type-1): 3700 nM
CC(C)c1nc(-c2cccc(NS(=O)(=O)c3c(F)cccc3F)c2)c(-c2ccnc(NCCS(C)(=O)=O)n2)s1 | 4 | 1 | 34 | – | –
CC(C)c1nc(-c2cccc(NS(=O)(=O)c3cccc(F)c3)c2)c(-c2ccnc(NCCCN(C)C)n2)s1 | 73 | 28 | – | – | –
CC(C)c1nc(-c2cccc(NS(=O)(=O)c3c(F)cccc3F)c2F)c(-c2ccnc(NCCS(C)(=O)=O)n2)s1 | 7 | 0.3 | 125 | 68 | –
CC(C)c1nc(-c2cccc(NS(=O)(=O)c3c(F)cccc3F)c2F)c(-c2ccnc(Nc3ccc(N4CCOCC4)nc3)n2)s1 | 23 | 3.8 | 1748 | 42 | clearance [3]: 38 mL/min/kg; bioavailability [10]: 85%; CLH [11]: 8 mL/min/g; clearance [12]: 39 mL/min/kg; CLH (Liver microsomes): 9 mL/min/g; IC50 (SK-MEL-28): 48 nM; clearance [9]: 9 mL/min/kg; CLH [13]: 53 mL/min/g; bioavailability [14]: 10%; AUC/dose (Rhesus monkey): 23 ng·h/mL/mg/kg; bioavailability [15]: 5%
CC(C)c1nc(-c2cccc(NS(=O)(=O)c3c(F)cccc3F)c2)c(-c2ccnc(N)n2)s1 | 78 | 40 | 23 | – | –
CC(C)c1nc(-c2cccc(NS(=O)(=O)c3cccc(F)c3)c2)c(-c2ccnc(NC3CC3)n2)s1 | 28 | 32 | 16 | – | –
CC(C)(C)c1nc(-c2cccc(NS(=O)(=O)c3cc(F)ccc3F)c2)c(-c2ccnc(N)n2)s1 | 7 | 8 | 27 | – | –
CC(C)(C)c1nc(-c2ccc(F)c(NS(=O)(=O)c3c(F)cccc3F)c2)c(-c2ccnc(NCCS(C)(=O)=O)n2)s1 | 11 | 13 | 1373 | – | –
CC(C)c1nc(-c2ccc(F)c(NS(=O)(=O)c3c(F)cccc3F)c2)c(-c2ccnc(NCCS(C)(=O)=O)n2)s1 | 51 | 13 | 1024 | 43 | –
